Results on one molecule are retold here after ChEMBL document CHEMBL5046323, “Discovery of Phospholipase D Inhibitors with Improved Drug-like Properties and Central Nervous System Penetrance” (ACS Med Chem Lett, 2022).

Structures are written as SMILES.

The nature of data set [1]: Clearance in iv dosed rat administered as cassette dose. It is filed as ADME, organism-based. The conditions noted are these: in vivo. An outline of the steps:
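Rat IV clearance from cassette dosing; unbound clearance calculated as CL/fu.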

The target of the next data set is T1, Phospholipase D1 (Homo sapiens, UniProt Q13393).
T1 sequence (Q13393 whole entry): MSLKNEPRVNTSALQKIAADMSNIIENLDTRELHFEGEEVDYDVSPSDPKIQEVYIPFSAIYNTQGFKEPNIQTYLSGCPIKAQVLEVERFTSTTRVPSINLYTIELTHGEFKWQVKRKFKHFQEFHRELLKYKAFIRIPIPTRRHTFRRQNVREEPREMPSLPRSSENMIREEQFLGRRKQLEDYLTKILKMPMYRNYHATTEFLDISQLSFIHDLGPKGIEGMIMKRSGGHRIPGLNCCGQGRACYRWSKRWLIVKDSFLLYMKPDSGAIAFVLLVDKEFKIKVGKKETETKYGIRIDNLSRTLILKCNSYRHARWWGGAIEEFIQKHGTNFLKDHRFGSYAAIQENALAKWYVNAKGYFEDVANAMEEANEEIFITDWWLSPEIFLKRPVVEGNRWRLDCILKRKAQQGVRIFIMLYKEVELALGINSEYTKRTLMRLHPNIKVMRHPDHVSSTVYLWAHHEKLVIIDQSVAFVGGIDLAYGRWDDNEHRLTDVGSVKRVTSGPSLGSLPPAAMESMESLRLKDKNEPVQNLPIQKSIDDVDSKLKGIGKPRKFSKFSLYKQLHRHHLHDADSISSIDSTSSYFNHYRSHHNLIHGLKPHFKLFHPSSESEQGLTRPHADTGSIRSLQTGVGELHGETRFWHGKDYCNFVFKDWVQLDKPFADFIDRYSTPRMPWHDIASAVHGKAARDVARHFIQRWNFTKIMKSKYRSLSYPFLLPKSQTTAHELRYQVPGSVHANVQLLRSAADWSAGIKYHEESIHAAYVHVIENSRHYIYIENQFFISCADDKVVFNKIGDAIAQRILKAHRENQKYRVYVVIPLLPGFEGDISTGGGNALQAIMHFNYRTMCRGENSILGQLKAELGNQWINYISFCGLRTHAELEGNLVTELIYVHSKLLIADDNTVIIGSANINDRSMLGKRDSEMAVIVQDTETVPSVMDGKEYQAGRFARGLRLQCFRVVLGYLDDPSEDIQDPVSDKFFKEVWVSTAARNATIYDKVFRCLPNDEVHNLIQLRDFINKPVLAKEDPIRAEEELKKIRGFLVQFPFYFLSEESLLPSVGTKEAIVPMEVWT
The data set can be described thus: Inhibition of PLD1 (unknown origin) expressed in human HEK cells by immunoprecipitation assay. It is filed as cell-based.

The nature of data set [2]: Microsomal stability in human liver microsomes assessed as intrinsic clearance. It is filed as ADME, Microsome. The following applies: read-out: CLH. An outline of the steps: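 Intrinsic clearance (CLint) determined in rat or human liver microsomes.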
The nature of data set [3]: Unbound brain concentration in sc dosed C57BL/6 mouse measured after 60 mins by LC-FTICR-MS analysis. The following applies: in vivo, 1 h. It is filed as ADME, organism-based. An outline of the steps:
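Mice dosed subcutaneously at 10 mg/kg 15, 30 or 60 min before injection of 1-butanol-d10; tissues (liver, brain) collected 15 min after butanol injection for compound levels.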

A short description of data set [4]: Plasma protein binding in rat. The class given is ADME, cell-free.

`C[C@@H]1CN(C(=O)[C@H](C)N2CCC(n3c(=O)[nH]c4ccccc43)CC2)C[C@@H](C)N1`: in data set [1], the clearance (commonly a measure of how efficiently the substance is removed, as volume per time) came out at 28 mL/min/kg. At Phospholipase D1, the IC50 (in general, the midpoint of a concentration-inhibition curve) stood at 44 nM. Moreover, the CLint scaled in data set [2] stood at 6 mL/min/kg. In addition, the “Drug uptake(free)” value in data set [3] is recorded as 53.2 nM. In data set [4], this molecule had a PPB of 36.3%.
